The values below come from PMC13499490 (International Journal for Parasitology: Drugs and Drug …, 2026).

As usually defined, the % Inhibition is how much of the control response was suppressed. Read a high % Inhibition as strong suppression. For orientation: CC50 means the concentration at which the toxic effect on the cells reaches its halfway point. High values mean lower toxicity to the cells, low ones greater toxicity to the cells.

The test system of series [1] is T. cruzi extracts (TCH) translating capped and polyadenylated Renilla luciferase reporter mRNA. It counts as biochemical, Trypanosoma cruzi. Particulars: for % Inhibition: initial screen, 40 μM, Renilla luciferase signal relative to DMSO; for concentration above which translation was fully inhibited: Fig. 3C.
Series [2] relates to supplemented TCH extract translating capped and polyadenylated Renilla mRNA. The series can be described thus: Miniaturized low-volume. To be noted: 8 μL; for % Inhibition (40 µM): Table S3, 40 µM; for inhibition of translation in T. cruzi extract (in words): 40 μM, 2 h, Fig. 3B. Format: biochemical, Trypanosoma cruzi.
Series [3] deals with protein synthesis in T. cruzi epimastigotes (WT, DM28c strain). In words: Puromycylation assay in living epimastigotes. Format: cell-based, Trypanosoma cruzi. To be noted: 40 μM, 1 h pre-incubation, then puromycin 10 μg/mL 15 min. Put shortly:
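Dm28c epimastigotes at 1 × 10⁷/mL in LIT-10% FBS, preincubated 1 h at 28°C with test compound (40 μM, from DMSO), with DMSO and 5 μM cycloheximide controls. Puromycin at 10 μg/mL, 15 min, 28°C; cells RIPA-lysed. 20 μg protein run on 10% SDS-PAGE and blotted with anti-puromycin mAb (1:100, overnight, 4°C), then IRDye680 secondary; anti-aldolase loading control. 150–20 kDa signal quantified relative to DMSO; 2–4 independent experiments.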

A short description of series [4]: Host cell cytotoxicity in infected U2OS cells. It counts as cell-based. To be noted: human. The gist of the method:
(§1)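 U2OS cells, grown in DMEM with 10% FBS at 37°C and 5% CO2, seeded at 500 cells/well in 384-well plates and infected after 24 h with 5000 Sylvio X10/1 trypomastigotes. Treated 24 h later with test compound (100 μM to 0.7 nM, 0.5% DMSO) for 48 h, with benznidazole and DMSO controls. Cells fixed in 4% paraformaldehyde, stained with DAPI and DRAQ5, imaged by high-content analysis. Amastigote-to-cell ratio normalised to untreated (100%) and non-infected (0%) wells. EC50 and CC50 from three-parameter nonlinear fit; selectivity index from mean EC50 and CC50.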

The test system of series [5] is T. cruzi amastigotes (DM28c parasite strain) in Vero cells. The series can be described thus: Amastigote proliferation and cytotoxicity in Vero cells. Format: cell-based, Trypanosoma cruzi. To be noted: DM28c trypomastigotes, Fig. S6.
Another series deals with Plasmodium falciparum. Particulars: ref Plouffe et al., 2008; cited from earlier work.
For series [6], the system named is T. cruzi amastigotes (Sylvio X10/1 clone) in U2OS cells. In words: Intracellular amastigote proliferation in infected U2OS cells. To be noted: for EC50: Trypanosoma cruzi, U2OS, 48 h, read-out: EC50 intracellular amastigotes; for selectivity index: from EC50 and CC50 averages, U2OS cells. Format: cell-based, Trypanosoma cruzi. The gist of the method:
as §1

For series [7], the system named is rabbit reticulocytes (Retic Lysate IVT kit) translating Renilla mRNA. In words: In vitro translation by rabbit reticulocyte lysate. It counts as biochemical. Particulars: 10 µM, 1 hour, Fig. S5. The gist of the method: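 Commercial rabbit reticulocyte lysate run per kit instructions, 0.6 μg per reaction of the capped, polyadenylated Renilla luciferase mRNA used in the parasite-extract assays.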

The test system of series [8] is T. cruzi epimastigotes (DM28c). The series can be described thus: Epimastigote proliferation, SYBR Green assay. Format: cell-based, Trypanosoma cruzi. To be noted: for EC50: Trypanosoma cruzi, 72 h, read-out: EC50 epimastigote proliferation; for concentration for maximal inhibition / full block of epimastigote growth: growth curves; for effect on epimastigote growth (in words): Fig. S2, 1% DMSO.

For series [9], the system named is T. cruzi parasite extract translating Renilla mRNA. In words: Miniaturized 5 μL T. cruzi in vitro translation assay. Format: biochemical, Trypanosoma cruzi. Particulars: 5 μl format, 40 μM, Fig. 5D. The gist of the method: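 Extract from DM28c-derived epimastigotes, lysed by nitrogen cavitation; the 30,000 × g supernatant was supplemented with translation buffer containing ATP, GTP, creatine phosphate/kinase, amino acids and spermidine. Reaction of 5 μL: 2 μL lysate, 1 μL test compound (40 μM), 2 μL SP6-transcribed capped, polyadenylated spliced-leader–Renilla luciferase mRNA (22 ng). Luminescence read after adding Renilla luciferase reagent.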

For a further series, the system named is PAK4. Particulars: mammalian cells; ref Pereira-Veiga et al., 2025; cited from earlier work.

`CC1CCC(C(C)C)C(OC(=O)Cn2c(-c3ccc(Br)cc3)[n+](C)c3ccccc32)C1.[Cl-]` (stereo not drawn) [Compound 3]: in [1], the “% Inhibition” value was approximately 20%.

Regarding `Cl.Fc1cccc(Nc2nc(NCC3CCCO3)c3ccccc3n2)c1` (stereo not drawn) [Compound 39A], the “% Inhibition (40 µM)” value in series [2] was “over 50%”.

`Cl.Oc1ccc(Nc2nc(NCC3CCCO3)c3ccccc3n2)cc1` (stereo not drawn) [Compound 39B]: the “% Inhibition (40 µM)” value in [2] was “over 50%”.

Consider `c1ccc2c(NCC3CCCO3)nc(Nc3ccncc3)nc2c1` (stereo not drawn) [Compound 39C], for which, in [2], the “% Inhibition (40 µM)” value was “around 50%”.

Regarding `Cl.Fc1ccc(Nc2nc(NCC3CCCO3)c3ccccc3n2)cc1` (stereo not drawn) [Compound 39D], the “puromycin incorporation into elongating protein chains (in words)” value in series [3] is “inhibited puromycin incorporation”.

`CN(C)c1nc(NCC2CCCO2)c2ccccc2n1.Cl` (stereo not drawn) [Compound 39F]: the “% Inhibition (40 µM)” value in [2] was “around 50%”.

In the case of `COc1ccccc1Nc1nc(NCC2CCCO2)c2ccccc2n1` (stereo not drawn) [Compound 39G], the cytotoxic concentration (CC50) at 48 h in series [4] turned out to be 33 ± 20 µM. In addition, in series [5], the “EC50 and CC50 values compared with the U2OS/Sylvio experiment (in words)” value is given as “slightly high values”. The “Plasmodium falciparum inhibition (in words)” value in the series on Plasmodium falciparum is recorded as “P. falciparum inhibitors”. Besides, the “% Inhibition (40 µM)” value in series [2] is “over 50%”. In series [6], the EC50 was found to be 80 ± 70 nM and the selectivity index is approximately 415. For the same compound, the “inhibition of protein synthesis by reticulocyte lysate (in words)” value in series [7] was “did not inhibit”. Besides, in series [3], the “puromycin incorporation into elongating protein chains (in words)” value was “inhibited puromycin incorporation”. Further, in [8], the EC50 is 2.8 ± 0.2 µM and the “concentration for maximal inhibition / full block of epimastigote growth” value is approximately 15 µM.

For `Fc1ccccc1Nc1nc(NCC2CCCO2)c2ccccc2n1` (stereo not drawn) [Compound 39H], the CC50 at 48 h in series [4] amounted to 84 ± 40 µM. Besides, the “EC50 and CC50 values compared with the U2OS/Sylvio experiment (in words)” value in series [5] is on record as “Comparable values”. The “Plasmodium falciparum inhibition (in words)” value in the series on Plasmodium falciparum is reported as “P. falciparum inhibitors”. In addition, the “% Inhibition (40 µM)” value in series [2] (40 µM) was “over 50%”. For the same compound, in series [6], the EC50 was found to be 400 ± 200 nM and the selectivity index is approximately 200. The “puromycin incorporation into elongating protein chains (in words)” value in [3] is “inhibited puromycin incorporation”. In series [8], the EC50 came out at 4.8 ± 2 µM and the “concentration for maximal inhibition / full block of epimastigote growth” value is more than 50 µM.

Consider `Cl.OCCNc1nc(NCC2CCCO2)c2ccccc2n1` (stereo not drawn) [Compound 39I], for which, in series [2], the “% Inhibition (40 µM)” value is reported as “over 50%”.

Regarding `Cl.Clc1cccc(Nc2nc(N3CCOCC3)c3ccccc3n2)c1` [Compound 39K], the “% Inhibition (40 µM)” value in [2] is “over 50%”.

As to `Cl.OCCNc1nc(Nc2ccccc2)nc2ccccc12` [Compound 39L], in [2] (40 µM), the “% Inhibition (40 µM)” value is reported as “around 50%”.

On to `Cl.c1ccc(CNc2nc(NCC3CCCO3)c3ccccc3n2)nc1` (stereo not drawn) [Compound 39M], for which the “% Inhibition (40 µM)” value in series [2] is listed as “less than 40%”.

Turning to `COc1cccc(Nc2nc(NCC3CCCO3)c3ccccc3n2)c1.Cl` (stereo not drawn) [Compound 39], the “inhibition of in vitro translation (in words)” value in series [9] is listed as “clear inhibition”. For the same compound, the “% Inhibition” value in series [1] is reported as approximately 20%. For the same compound, the “PAK4 inhibition (in words)” value with PAK4 was “inhibit PAK4”. For the same compound, in [3], the “puromycin incorporation into elongating protein chains (in words)” value is on record as “inhibited puromycin incorporation”.

For `Cc1ccc2c(c1)sc(-c1ccc(N(C)C)cc1)[n+]2C.[I-]` [Compound 43], the “puromycin incorporation into elongating protein chains (in words)” value in series [3] was “inhibited puromycin incorporation”.

As to `c1ccc(Nc2nc(NCC3CCCO3)c3ccccc3n2)cc1` (stereo not drawn) [Compound 97], the “Plasmodium falciparum inhibition (in words)” value with Plasmodium falciparum is recorded as “inhibit Plasmodium falciparum”.

Turning to `C[C@@H]1[C@H](O)[C@@H](C)/C=C/C=C/C=C/C=C/C=C/C=C/C=C/[C@H](O[C@@H]2O[C@H](C)[C@@H](O)[C@H](N)[C@@H]2O)C[C@@H]2O[C@](O)(C[C@@H](O)C[C@@H](O)[C@H](O)CC[C@@H](O)C[C@@H](O)CC(=O)O[C@H]1C)C[C@H](O)[C@H]2C(=O)O` [Compound 108, Amphotericin B], the “% Inhibition” value in series [1] is approximately 100%.

Regarding `NC[C@@H]1O[C@H](O[C@H]2[C@@H](O)[C@H](O[C@@H]3[C@@H](O)[C@H](N)C[C@H](N)[C@H]3O[C@H]3O[C@H](CO)[C@@H](O)[C@H](O)[C@H]3N)O[C@@H]2CO)[C@H](N)[C@@H](O)[C@@H]1O` [Paromomycin, reference compound], the “inhibition of translation in T. cruzi extract (in words)” value is given as “did not inhibit translation” in [2] and “had no effect” in series [2] (listed as paromomycin). Moreover, the “effect on epimastigote growth (in words)” value was “did not affect parasite growth” in [8] and “did not impact T. cruzi proliferation” in series [8] (listed as paromomycin).

With `C[C@@H]1C[C@@H]([C@H](O)CC2CC(=O)NC(=O)C2)C(=O)[C@@H](C)C1` [cycloheximide], the “concentration above which translation was fully inhibited” value in series [1] is recorded as “above 0.5 μM”.

Turning to `CN[C@@H]1C[C@H](N)[C@@H](O)[C@H](O[C@H]2O[C@H](CO)[C@H](O)[C@@H]3O[C@@]4(O[C@@H]23)O[C@H]([C@H](N)CO)[C@H](O)[C@H](O)[C@H]4O)[C@H]1O` [hygromycin], the “concentration above which translation was fully inhibited” value in [1] is recorded as “above 50 nM”.
